{"source": "paper PMC9574854", "about": "(Journal of Medicinal Chemistry, 2022)", "key": {"PfGSK3": {"biological_target": "T1, PfGSK3 (Plasmodium falciparum, UniProt O77344)", "T1 sequence (O77344 1-440)": "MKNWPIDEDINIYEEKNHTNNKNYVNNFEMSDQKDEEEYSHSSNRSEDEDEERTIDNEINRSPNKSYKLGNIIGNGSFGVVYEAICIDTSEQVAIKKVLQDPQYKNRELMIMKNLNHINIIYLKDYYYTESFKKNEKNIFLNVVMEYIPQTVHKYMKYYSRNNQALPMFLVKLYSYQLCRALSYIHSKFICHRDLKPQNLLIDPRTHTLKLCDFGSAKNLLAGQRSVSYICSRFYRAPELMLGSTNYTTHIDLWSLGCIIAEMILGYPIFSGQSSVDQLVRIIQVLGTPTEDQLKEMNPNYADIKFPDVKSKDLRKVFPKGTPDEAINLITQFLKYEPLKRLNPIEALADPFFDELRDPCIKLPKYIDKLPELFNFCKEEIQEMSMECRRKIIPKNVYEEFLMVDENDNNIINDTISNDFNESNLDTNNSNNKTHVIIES", "assay": "KinaseSeeker split luciferase assay on PfGSK3", "type": "biochemical", "conditions": "screen at 1 μM", "method_in_brief": "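Split-luciferase binding assay: lysate with Cfluc-PfGSK3 fusion plus Fos-Nfluc, incubated 2 h with test compound in DMSO (or DMSO control) and a kinase-specific probe. Luminescence was read immediately after luciferin reagent. % inhibition = (control − sample)/control × 100. Compounds were first counter-screened against split luciferase, then screened at 1 μM.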"}, "PfPK6": {"biological_target": "T2, PfPK6 (Plasmodium falciparum, UniProt Q8IDW1)", "T2 sequence (Q8IDW1 1-305)": "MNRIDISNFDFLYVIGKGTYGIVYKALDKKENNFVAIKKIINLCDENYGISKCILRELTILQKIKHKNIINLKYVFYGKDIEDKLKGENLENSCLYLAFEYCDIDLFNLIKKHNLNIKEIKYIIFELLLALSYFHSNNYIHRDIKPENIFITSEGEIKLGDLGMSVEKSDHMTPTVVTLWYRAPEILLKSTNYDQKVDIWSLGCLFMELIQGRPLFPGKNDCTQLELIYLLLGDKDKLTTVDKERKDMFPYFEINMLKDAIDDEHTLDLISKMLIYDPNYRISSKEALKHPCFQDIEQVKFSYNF", "assay": "KinaseSeeker split luciferase assay on PfPK6", "type": "biochemical", "conditions": "compared to IKK16"}, "[1]": {"assay": "HepG2 CellTiter-Glo cytotoxicity assay", "type": "cell-based, human", "conditions": "human, HepG2 cells", "method_in_brief": "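HepG2 cells were grown in DMEM with 10% FBS, 1% NEAA and 1% L-glutamine, without antibiotics. They were seeded at 4000 cells/well and left overnight at 37 °C, 5% CO₂. Test compound was added at 200 nM or 2 μM, in quadruplicate, with DMSO held constant, for 48 h. Viability was read by CellTiter-Glo 2 luminescence. % viability is the average of two experiments.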"}}, "data": [{"smiles": "c1ccc2sc(-c3ccnc(Nc4ccc(CN5CCC(N6CCCC6)CC5)cc4)n3)cc2c1", "note": "[Compound 12, 4-(Benzo[b]thiophen-2-yl)-N-(4-((4-(pyrrolidin-1-yl)piperidin-1-yl)methyl)phenyl)pyrimidin-2-amine]", "values": [{"measurement": "activity on PfGSK3, in words", "setting": "PfGSK3", "value": "abolished activity"}, {"measurement": "fold increase in potency on PfPK6", "setting": "PfPK6", "value": "~3", "unit": "fold"}, {"measurement": "viability at 48 h, 200 nM", "setting": "[1]", "value": 100, "unit": "%"}]}]}
